Legend:
Type in all cases: ADME
[1] = Maximum velocity was determined at pH 3.38
Summary of the method: (§1)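 Bovine β-glucuronidase in 0.1 M potassium acetate buffer, μ = 0.1 M (KCl), 30 °C. Substrate 4.0×10⁻⁴ to 4.8×10⁻³ M final. Enzyme (30 FU; 42 000 FU when substrate was given in Me₂SO) was added after 20 min; at pH 3.38 the substrate was also added after 20 min. Initial rates came from ΔA/min at 324 nm (Δε = 2×10⁴ M⁻¹cm⁻¹), in duplicate. Vmax was normalized per Fishman unit.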

[2] = Maximum velocity was determined at pH 4.4; summary of the method: as §1
[3] = Maximum velocity was determined at pH 4.7; summary of the method: as §1
[4] = Maximum velocity was determined at pH 5.58; summary of the method: as §1
Bos taurus [5] = species on record: Bos taurus; test: Michaelis constant for hydrolysis catalyzed by Bovine Liver beta-Glucuronidase at pH 3.38; details: cattle; summary of the method: as §1
Bos taurus [6] = species on record: Bos taurus; test: Michaelis constant for hydrolysis catalyzed by Bovine Liver beta-Glucuronidase at pH 4.40; details: cattle, pH 4.4; summary of the method: as §1
Bos taurus [7] = species on record: Bos taurus; test: Michaelis constant for hydrolysis catalyzed by Bovine Liver beta-Glucuronidase at pH 4.7; details: cattle; summary of the method: as §1
Bos taurus [8] = species on record: Bos taurus; test: Michaelis constant for hydrolysis catalyzed by Bovine Liver beta-Glucuronidase at pH 5.58; details: cattle; summary of the method: as §1
[9] = Maximum velocity was determined at pH 4.40; details: pH 4.4; summary of the method: as §1

| Vmax [1] | Vmax [2] | Vmax [3] | Vmax [4] | Vmax / Km (Bos taurus [5]) | Vmax / Km (Bos taurus [6]) | Vmax / Km (Bos taurus [7]) | Vmax / Km (Bos taurus [8]) | Vmax [9] | Compound |
| --- | --- | --- | --- | --- | --- | --- | --- | --- | --- |
| 7.85e-11 | 1.24e-10 | 9.85e-11 | 8.8e-11 | 8.8e-9 | 1.06e-8 | 1.06e-8 | 1.04e-8 | – | NC(=O)C1OC(Sc2[nH]cnc3ncnc2-3)C(O)C(O)C1O (stereo unspecified) |
| 3.73e-8 | – | 3.92e-8 | 2.18e-8 | 0.000659 | 0.000409 | 0.000297 | 0.0000951 | 3.95e-8 | N.O=C(O)C1OC(Sc2[nH]cnc3ncnc2-3)C(O)C(O)C1O (stereo unspecified) |

From ChEMBL document CHEMBL1121994, “Ammonium 7H-purin-6-yl 1-Thio-beta-D-glucopyranosiduronate, a latent, selective anticancer agent” (J Med Chem, 1982)
